Experimental findings from ChEMBL document CHEMBL4385626, “SAR optimization studies on modified salicylamides as a potential treatment for acute myeloid leukemia through inhibition of the CREB pathway” (Bioorg Med Chem Lett, 2019) are described below.

Usually IC50 stands for the concentration that inhibits the measured activity by half. By half-life is commonly meant how long it takes for the measured level to halve.

Series [1] can be described thus: Inhibition of KIX-RLucC fused CBP (unknown origin) binding to KID-RLucN fused CREB (unknown origin) transfected in human HEK293 cells preincubated with compound 30 mins before forskolin addition and measured after 90 mins in presence of coelenterazine by split Renilla luciferase complementation assay.
The test system of another series is Bone marrow cell. Nature of the series: Cytotoxicity against human bone marrow cells incubated for 3 days by CellTiter-Glo luminescent assay. The format is cell-based. The conditions noted are these: 72 h.
The next series relates to HL-60. The series can be described thus: Cytotoxicity against human HL60 cells incubated for 3 days by CellTiter-Glo luminescent assay. Format: functional, cell-based. The conditions noted are these: HL-60, 72 h. Put shortly:
(§1)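 CellTiter-Glo viability read-out on leukemia cell lines. IC50 reported as the average of triplicates.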
On the technique in general: In ATP-based viability assays light output follows the ATP content of the culture.

The nature of series [2]: Metabolic stability in mouse liver microsomes assessed as half life in presence of NADPH by LC-MS/MS analysis. The format is ADME, Microsome. In general terms: Microsomes from liver hold many membrane-bound enzymes, among them those of drug oxidation.
Series [3] in a line: Metabolic stability in human liver microsomes assessed as half life in presence of NADPH by LC-MS/MS analysis. The format is ADME, Microsome.
A further series concerns KG-1. Nature of the series: Cytotoxicity against human KG1 cells incubated for 3 days by CellTiter-Glo luminescent assay. The format is functional, cell-based. The conditions noted are these: KG-1, 72 h. Put shortly: as §1
Another series has as its system NALM-6. Nature of the series: Cytotoxicity against human NALM6 cells incubated for 3 days by CellTiter-Glo luminescent assay. The following applies: NALM-6, 72 h. Format: functional, cell-based. Put shortly:
as §1

The species entered for the next series is Homo sapiens. Nature of the series: Inhibition of CBP KIX domain (unknown origin) binding to BODIPY-labeled phosphorylated CREB KID domain (unknown origin) interaction pre-incubated for 30 mins by fluorescence polarization assay. Put shortly:
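Fluorescence polarization with BODIPY-labeled phosphorylated CREB KID domain and the CBP KIX domain. Polarization reports the degree of KIX-KID binding.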
A general note: Polarisation of emitted light reports the rotation of a fluorescent probe.

The next series concerns Jurkat. The series can be described thus: Cytotoxicity against human Jurkat cells incubated for 3 days by CellTiter-Glo luminescent assay. The format is functional, cell-based. The following applies: 72 h. Put shortly: as §1

Molecules are shown by their SMILES. Active and inactive are the calls of the source. No cut-off for these calls is given here.

Take `N#Cc1ccc(NC(=O)c2cc3ccccc3cc2O)cc1`: the results for the IC50 (in series [1]; in the series with Bone marrow cell; with HL-60) were 4030 nM, greater than 10000 nM and 1580 nM, respectively. For the same compound, the half-life in [2] was 5.5 min; in series [3], 44.9 min.
For the compound `N#Cc1ccc(NC(=O)c2ccc3ccccc3c2)cc1`, the values for the IC50 (in series [1]; with KG-1; with HL-60) were greater than 7000 nM, greater than 10000 nM and greater than 10000 nM, respectively.
Consider `O=C(Nc1cc(C(F)(F)F)cc(C(F)(F)F)c1)c1cc(Br)ccc1O`, for which the IC50 in series [1] is 1240 nM; in the series with Bone marrow cell it was greater than 10000 nM; in the series on NALM-6 it was 590 nM; in the series on KG-1, 300 nM; with HL-60, 290 nM; with Jurkat, 350 nM. Moreover, the inhibition entry in the series filed under Homo sapiens was “Active”. Besides, the half-life in series [2] amounted to 29.1 min; in series [3], 52 min.
On to `O=C(Nc1ccc([N+](=O)[O-])cc1Cl)c1cc(F)ccc1O`, for which the IC50 in series [1] was found to be 1520 nM; with NALM-6 it was 910 nM; in the series on KG-1 it was 490 nM; in the series with HL-60, 280 nM; with Jurkat it was 530 nM.
As for `O=C(Nc1ccc(OC(F)(F)F)cc1)c1cc(F)ccc1O`, the IC50 in the series on NALM-6 was determined as 1210 nM; with KG-1 it was 780 nM; with HL-60, 850 nM; in the series with Jurkat, 810 nM.
Take `N#Cc1ccc(NC(=O)c2cc(Cl)ccc2O)cc1`: the IC50 in series [1] was 3990 nM; in the series with KG-1, 1860 nM; with HL-60, 700 nM.
`N#Cc1ccc(NC(=O)c2cc(Cl)ccc2O)c(Cl)c1`: the IC50 worked out at 730 nM in the series with NALM-6, 860 nM in the series with KG-1, 500 nM in the series on HL-60 and 620 nM in the series on Jurkat.
Turning to `O=C(Nc1ccc(Cl)c(C(F)(F)F)c1)c1cc(F)ccc1O`, the IC50 is 970 nM in the series with NALM-6, 540 nM in the series with KG-1, 600 nM in the series with HL-60 and 530 nM with Jurkat.
Regarding `O=C(Nc1ccc(C(F)(F)F)cc1)c1ccc(F)cc1O`, the IC50 in the series with NALM-6 was 1530 nM; in the series with KG-1, 740 nM; in the series on HL-60, 680 nM; with Jurkat, 800 nM.
Turning to `N#Cc1ccc(NC(=O)c2ccc3cccnc3c2O)c(Cl)c1`, the IC50 is 420 nM in the series with NALM-6, 3670 nM with KG-1, 910 nM in the series on HL-60 and 550 nM with Jurkat.
On the same counts, the results for `O=C(Nc1ccc(C(F)(F)F)cc1)c1ccc(C(F)(F)F)cc1O` are 1120 nM, 780 nM, 380 nM and 820 nM.
For `O=C(Nc1cc(C(F)(F)F)cc(C(F)(F)F)c1)c1cc(F)ccc1O`, in that order: 620 nM, 470 nM, 320 nM and 500 nM.
For `O=C(Nc1cc(F)cc(F)c1)c1ccc2cccnc2c1O`, in that order: 310 nM, 3340 nM, 510 nM and 430 nM.
Take `O=C(Nc1cccc(C(F)(F)F)c1)c1cc(F)ccc1O`: the concentration for half-maximal inhibition (IC50) was found to be 1800 nM in the series with NALM-6, 1010 nM in the series on KG-1, 970 nM with HL-60 and 840 nM in the series on Jurkat.
Turning to `N#Cc1ccc(NC(=O)c2ccc(Br)cc2O)c(Cl)c1`, the IC50 in the series on NALM-6 was 1860 nM; in the series on KG-1, 790 nM; with HL-60, 730 nM; with Jurkat, 750 nM.
On the same counts, the results for `N#Cc1ccc(NC(=O)c2ccc(Br)cc2O)cc1Cl` are 920 nM, 960 nM, 440 nM and 750 nM.
Turning to `N#Cc1ccc(C(=O)Nc2cc3ccccc3cc2O)cc1`, the figures for the IC50 (in series [1]; in the series on KG-1; in the series with HL-60) were greater than 7000 nM, greater than 10000 nM and greater than 10000 nM, respectively.
In the case of `N#Cc1ccc(NC(=O)c2ccc3cccnc3c2O)c(F)c1`, the IC50 was determined as 370 nM in the series with NALM-6, 3260 nM with KG-1, 730 nM in the series on HL-60 and 420 nM with Jurkat.
Consider `O=C(Nc1cc(C(F)(F)F)cc(C(F)(F)F)c1)c1ccc(Br)cc1O`, for which the IC50 in the series on NALM-6 was determined as 1200 nM; in the series with KG-1, 830 nM; in the series with HL-60 it was 270 nM; with Jurkat, 930 nM.
As for `O=C(Nc1cc(C(F)(F)F)cc(C(F)(F)F)c1)c1cc(Br)c(F)cc1O`, the IC50 in the series on NALM-6 stood at 950 nM; in the series on KG-1 it was 510 nM; in the series with HL-60 it was 250 nM; with Jurkat it was 700 nM.
As to `COc1cccc(O)c1C(=O)Nc1ccc(C#N)cc1`, the results for the 50% inhibitory concentration (IC50) (in series [1]; in the series with KG-1; in the series with HL-60) were greater than 7000 nM, greater than 10000 nM and greater than 10000 nM, respectively.
With `O=C(Nc1cc(C(F)(F)F)cc(C(F)(F)F)c1)c1ccc(Cl)cc1O`, the IC50 is 2530 nM in [1]; 850 nM with NALM-6; 620 nM in the series with KG-1; 200 nM in the series on HL-60; 570 nM with Jurkat. Moreover, in the series listed under Homo sapiens, the inhibition entry was “Active”. The half-life in series [2] stood at 31.8 min; in [3], 159 min.
Turning to `O=C(Nc1ccc(OC(F)(F)F)c(Cl)c1)c1cc(F)ccc1O`, the IC50 with NALM-6 was 1000 nM; with KG-1, 370 nM; in the series on HL-60 it was 550 nM; with Jurkat it was 700 nM.
Consider `O=C(Nc1cccc(OC(F)(F)F)c1)c1cc(F)ccc1O`, for which the IC50 in the series on NALM-6 was 1370 nM; in the series with KG-1, 830 nM; in the series on HL-60, 730 nM; in the series with Jurkat it was 700 nM.
Turning to `N#Cc1ccc(NC(=O)c2cc(Br)ccc2O)cc1`, the IC50 in series [1] came to 3030 nM; with KG-1 it was 1290 nM; with HL-60, 620 nM.
Regarding `O=C(Nc1cc(C(F)(F)F)cc(C(F)(F)F)c1)c1cc(Cl)c(F)cc1O`, the half-inhibitory concentration (IC50) with NALM-6 turned out to be 2130 nM; in the series with KG-1, 470 nM; in the series with HL-60 it was 430 nM; in the series on Jurkat, 730 nM.
Turning to `O=C(Nc1ccc(Br)c(Cl)c1)c1cc(F)ccc1O`, the IC50 is 1250 nM in the series on NALM-6, 670 nM in the series on KG-1, 600 nM with HL-60 and 860 nM in the series on Jurkat.
Turning to `O=C(Nc1ccc(C(F)(F)F)cc1)c1cc(Cl)ccc1O`, the 50% inhibitory concentration (IC50) in the series on NALM-6 worked out at 1210 nM; in the series with KG-1, 740 nM; with HL-60 it was 510 nM; in the series with Jurkat, 710 nM.
In the case of `COc1ccc(O)c(C(=O)Nc2ccc(C#N)cc2)c1`, the IC50 was greater than 7000 nM in series [1], greater than 10000 nM with KG-1 and greater than 10000 nM in the series with HL-60.
For `O=C(Nc1ccc(Cl)c(Cl)c1)c1cc(F)ccc1O`, the IC50 in the series on NALM-6 was 1370 nM; in the series on KG-1, 760 nM; in the series with HL-60, 660 nM; in the series with Jurkat it was 670 nM.
Turning to `O=C(Nc1ccc([N+](=O)[O-])cc1)c1cc(F)ccc1O`, the IC50 came to 2080 nM in the series on NALM-6, 1100 nM with KG-1, 520 nM in the series on HL-60 and 940 nM with Jurkat.
For the compound `O=C(Nc1ccc(Cl)cc1Cl)c1cc(F)ccc1O`, the IC50 worked out at 1620 nM with NALM-6, 850 nM in the series on KG-1, 890 nM with HL-60 and 880 nM in the series on Jurkat.
